{"data": "Experimental data from different studies", "organism": "Severe acute respiratory syndrome coronavirus 2", "mode": "inhibitor"}
{"SMILES": "O=C(Nc1ccc([N+](=O)[O-])cc1Cl)c1cc(Cl)ccc1O", "test": "viral entry", "test system": "HeLa-ACE2", "setting": "pseudovirus", "IC50 [µM]": 1.35}
{"SMILES": "COc1nc(N)ncc1-c1cn([C@@H]2O[C@](F)(CO)[C@@H](O)[C@H]2O)cn1", "test": "viral replication", "test system": "A549-ACE2", "setting": "24 h", "IC50 [µM]": "> 100"}
{"SMILES": "Cc1ccccc1-n1nnnc1Sc1ccc(C(=O)c2ccccc2)cc1[N+](=O)[O-]", "test": "viral replication", "test system": "A549-hACE2-TMPRSS2", "setting": "24 h", "IC50 [µM]": 25.3}
{"SMILES": "CCOc1nc2cccc(C(=O)O)c2n1Cc1ccc(-c2ccccc2-c2nnn[nH]2)cc1", "test": "viral replication", "test system": "Caco-2", "setting": "replicon", "IC50 [µM]": 0.714}
{"SMILES": "CCC(CC)COC(=O)[C@H](C)N[P@](=O)(OC[C@H]1O[C@@](C#N)(c2ccc3c(N)ncnn23)[C@H](O)[C@@H]1O)Oc1ccccc1", "test": "viral replication", "test system": "A549-hACE2-TMPRSS2", "setting": "24 h", "IC50 [µM]": 0.1}
{"SMILES": "O=c1[nH]c2ccccc2n1C1CCN(CCCC(c2ccc(F)cc2)c2ccc(F)cc2)CC1", "test": "viral replication", "test system": "Calu-3", "setting": "replicon", "IC50 [µM]": 4.91}
{"SMILES": "CC(C)C(=O)OC[C@@]1(F)O[C@@H](n2cnc(-c3c[nH]c(=O)[nH]c3=O)c2)[C@H](OC(=O)C(C)C)[C@@H]1OC(=O)C(C)C", "test": "viral replication", "test system": "A549-ACE2", "setting": "24 h", "IC50 [µM]": 49.8}
{"SMILES": "Cc1cn2nc([C@@H]3CCCCN3C(=O)c3cc(Cl)ccc3NS(C)(=O)=O)cc2nc1N1CC[C@H](N)C1", "test": "viral entry", "test system": "HeLa-ACE2", "setting": "pseudovirus", "IC50 [µM]": 0.32}
{"SMILES": "Cc1ccc(NC(=O)C2(c3ccc4c(c3)OC(F)(F)O4)CC2)nc1-c1cccc(C(=O)O)c1", "test": "viral replication", "test system": "Caco-2", "setting": "replicon", "IC50 [µM]": 0.964}
{"SMILES": "COc1ncc(-c2cn([C@@H]3O[C@](F)(COC(=O)C(C)C)[C@@H](OC(=O)C(C)C)[C@H]3OC(=O)C(C)C)cn2)c(N)n1", "test": "viral replication", "test system": "A549-ACE2", "setting": "24 h", "IC50 [µM]": 41.9}
